Source: ChEMBL document CHEMBL2380219, “Physalin A induces apoptotic cell death and protective autophagy in HT1080 human fibrosarcoma cells” (J Nat Prod, 2013)
Active and inactive are the calls of the source. The calls are words filed in the database; no cut-off is given here.

Legend:
HT-1080 [1] = test: Induction of autophagy in human HT1080 cells assessed as conversion from LC31to LC32 at 10 uM by Western blotting analysis; assay type: functional, cell-based; settings: TDE = time-dependent effect
How it was run: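 HT1080 cells exposed to 10 μM for 6, 12, 18 and 24 h, then lysed in Hepes pH 7.4/Triton buffer at 4 °C for 60 min. Equal protein run on 12% SDS-PAGE, blotted to nitrocellulose, probed for beclin 1 and LC3, ECL detection. Densities taken relative to β-actin, n = 3.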

HT-1080 [2] = test: Induction of autophagy in human HT1080 cells assessed as conversion from LC31to LC32 at 10 uM pretreated with rapamycin for 1 hr prior to compound addition measured after 24 hrs by Western blotting analysis; assay type: functional, cell-based
How it was run: (§1)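 HT1080 cells pretreated 1 h with 1 mM 3MA or 1 nM rapamycin, then 10 μM added for 24 h. Adherent and floating cells lysed in Hepes pH 7.4/Triton buffer. Equal protein on 12% SDS-PAGE and nitrocellulose, probed for beclin 1 and LC3, ECL detection. Normalized to β-actin, n = 3.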

HT-1080 [3] = test: Induction of apoptosis in human HT1080 cells assessed as PARP cleavage at 10 uM after 6 to 24 hrs by Western blotting analysis; assay type: functional, cell-based
How it was run: (§2)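 HT1080 cells treated with 10 μM for 6, 12, 18 and 24 h. Adherent and floating cells lysed 60 min at 4 °C in Hepes pH 7.4/1% Triton X-100 buffer with phosphatase and protease inhibitors. Equal protein run on 12% SDS-PAGE, transferred to nitrocellulose, probed with specific antibodies, HRP/ECL detection. Band density normalized to β-actin; n = 3.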

HT-1080 [4] = test: Induction of apoptosis in human HT1080 cells assessed as procaspase-3 cleavage at 10 uM by Western blotting analysis; assay type: functional, cell-based; settings: TDE = time-dependent effect
HT-1080 [5] = test: Induction of apoptosis in human HT1080 cells assessed as change in cytochrome C expression at 10 uM after 6 to 24 hrs by Western blotting analysis; assay type: functional, cell-based; how it was run: as §2
HT-1080 [6] = test: Induction of apoptosis in human HT1080 cells assessed as increase in FADD protein expression at 10 uM after 6 to 24 hrs by Western blotting analysis; assay type: functional, cell-based; how it was run: as §2
HT-1080 [7] = test: Induction of apoptosis in human HT1080 cells expressing beclin 1 siRNA assessed as reversal of beclin 1 upregulation at 10 uM after 24 hrs by Western blotting analysis relative to control; assay type: functional, cell-based
How it was run: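 Beclin 1 or nonspecific siRNA transfected into HT1080 cells (5 × 10^5 seeded a day earlier; transfection mixture for 7 h at 37 °C, then normal medium, 24 h before harvest). Cells then got 10 μM for 24 h. Adherent plus floating cells lysed in Hepes pH 7.4/Triton buffer at 4 °C for 60 min. Equal protein on 12% SDS-PAGE, nitrocellulose, ECL. Bands normalized to β-actin, n = 3.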

U-937 = test: Cytotoxicity against human U937 cells assessed as growth inhibition after 24 hrs by MTT assay; assay type: functional, cell-based
How it was run: (§3)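 Seeded 0.8 × 10^4 cells/well, cultured 24 h, then exposed to 0, 10, 20, 40 or 80 μM for 24 h (DMSO <0.05%) in RPMI 1640 or MEM with 10% FBS. Adherent lines rinsed with PBS, given MTT 2 h at 37 °C. Suspension lines (U937, HL60) given MTT 2 h, then centrifuged. Formazan dissolved in DMSO, A492 read. Inhibition % = (control − sample)/(control − blank) × 100.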

HT-1080 [8] = test: Induction of autophagy in human HT1080 cells assessed as increase in autophagy ratio at 10 uM pretreated with 3MA for 1 hr prior to compound addition measured after 24 hrs by MDC staining-based FACS flow cytometric analysis; assay type: functional, cell-based
How it was run: (§4)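 HT1080 cells seeded at 3 × 10^5 per flask and grown 24 h. Pretreated 1 h with 1 mM 3MA or 1 nM rapamycin, then 10 μM for 24 h. Collected cells stained with 0.05 mM MDC at 37 °C for 1 h. MDC-positive ratio measured by flow cytometry, n = 3, mean ± SD.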

HT-1080 [9] = test: Induction of autophagy in human HT1080 cells assessed as increase in autophagolysosomes at 10 uM after 24 hrs by MDC staining-based fluorescence microscopic analysis (reference value: 2.65 +/- 0.12%); assay type: functional
How it was run: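 HT1080 cells at 2 × 10^4 per well, cultured 24 h, then given 10 μM for 24 h. Stained with 0.05 mM MDC at 37 °C for 1 h. Autophagolysosomes viewed by fluorescence microscopy at 200×.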

HT-1080 [10] = test: Induction of autophagy in human HT1080 cells assessed as autophagic vacuole formation at 10 uM pretreated with 3MA for 1 hr prior to compound addition measured after 24 hrs by MDC staining-based FACS flow cytometric analysis; assay type: functional, cell-based; how it was run: as §4
HT-1080 [11] = test: Induction of apoptosis in human HT1080 cells expressing beclin 1 siRNA assessed as increase in apoptotic ratio at 10 uM after 24 hrs by propidium iodide staining-based FACS flow cytometric analysis relative to control; assay type: functional, cell-based
How it was run: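 HT1080 cells transfected with beclin 1 or nonspecific siRNA (7 h at 37 °C, then 24 h in growth medium), then exposed to 10 μM for 24 h. Cells fixed in 70% ethanol at 4 °C for 18 h, washed, stained with PI 50 μg/mL plus RNase A 1 mg/mL. Apoptotic (sub-G1) fraction read by flow cytometry.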

HT-1080 [12] = test: Cytotoxicity against human HT1080 cells assessed as growth inhibition at 10 uM pretreated with rapamycin for 1 hr prior to compound addition measured after 24 hrs by MTT assay.; assay type: functional, cell-based
How it was run: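 HT1080 seeded 0.8 × 10^4 cells/well. MTT 2 h at 37 °C, formazan in DMSO, A492 read. Inhibition % calculated against untreated and blank wells.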

HT-1080 [13] = test: Induction of autophagy in human HT1080 cells assessed as conversion from LC31to LC32 at 10 uM pretreated with 3MA for 1 hr prior to compound addition measured after 24 hrs by Western blotting analysis; assay type: functional, cell-based; how it was run: as §1
HT-1080 [14] = test: Induction of apoptosis in human HT1080 cells assessed as appearance of cleaved procaspase-9 at 10 uM after 6 to 24 hrs by Western blotting analysis; assay type: functional, cell-based; how it was run: as §2
HT-1080 [15] = test: Induction of apoptosis in human HT1080 cells assessed as change in BCL2 expression at 10 uM after 6 to 24 hrs by Western blotting analysis; assay type: functional, cell-based; how it was run: as §2
PBMC = test: Cytotoxicity against human PBMC at 10 to 20 uM after 24 to 48 hrs by MTT assay; assay type: cell-based
How it was run: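 PBMC from fresh blood of three healthy male donors. Blood diluted 1:3 in PBS, layered on Ficoll-Hypaque (1.077 g/mL), spun 900g 30 min. Band washed 400g 10 min, cells resuspended in complete RPMI-1640 in 96-well plates. Treated with 0, 10, 20, 40 or 80 μM for 24 and 48 h, then MTT. Means ± SD of three independent experiments.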

A-431 = test: Cytotoxicity against human A431 cells assessed as growth inhibition after 24 hrs by MTT assay; assay type: functional, cell-based; how it was run: as §3
HT-1080 [16] = test: Induction of apoptosis in human HT1080 cells assessed as change in cytosolic BID expression at 10 uM after 6 to 24 hrs by Western blotting analysis; assay type: functional, cell-based; how it was run: as §2

In the case of `C=C1C(=O)O[C@@H]2C[C@@]1(C)[C@@H]1C(=O)[C@]3(O)O[C@]14[C@@]2(C)OC(=O)[C@@]4(O)CC[C@H]1[C@H]3[C@H](O)C=C2CC=CC(=O)[C@@]21C` [PHYSALIN A], the Activity (HT-1080 [1]) is reported as “tde”, the Activity (HT-1080 [2]) is reported as “Active” and the Activity (HT-1080 [3]) is reported as “Active”. The Activity (HT-1080 [4]) was “tde”, the Activity (HT-1080 [5]) was “inactive” and the Activity (HT-1080 [6]) was “Active”. For the same compound, the Activity (HT-1080 [7]) was “Active”, the “growth inhibition (GI)” value (U-937) was “Dose-dependent effect” and the Activity (HT-1080 [8]) was “inactive”. For the same compound, the Activity (HT-1080 [9]) was 26.7%, the Activity (HT-1080 [10]) was “inactive” and the Activity (HT-1080 [11]) was “Active”. For the same compound, the “growth inhibition (GI)” value (HT-1080 [12]) was “inactive”, the Activity (HT-1080 [13]) was “inactive” and the Activity (HT-1080 [14]) was “inactive”. For the same compound, the Activity (HT-1080 [15]) was “inactive”, the Activity (PBMC) was “Non-toxic” and the “growth inhibition (GI)” value (A-431) was “Dose-dependent effect”. For the same compound, the Activity (HT-1080 [16]) was “inactive”.
